# Data: ChEMBL document CHEMBL4270526, “A novel NAE/UAE dual inhibitor LP0040 blocks neddylation and ubiquitination leading to growth inhibition and apoptosis of cancer cells” (Eur J Med Chem, 2018)
# Calls of active or inactive are those of the source. The calls are words filed in the database; no cut-off is given here.
# Assays:
# [1] = target: NEDD8 activating enzyme (Homo sapiens) (UniProt Q8TBC4+Q13564); experiment: Inhibition of NAE in human AGS cells assessed as reduction in Ubc12-NEDD8 conjugation level after 24 hrs by Western blot analysis; assay type: cell-based
# In short: (§1)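 AGS cells given 2, 4, 6, 8 or 10 μM compound or 0.1% DMSO for 24 h, washed in ice-cold PBS and lysed in RIPA on ice. Equal protein loads run by SDS-PAGE: non-reducing for NEDD8/SUMO/Ub conjugates, reducing for p27, NRF2, CDT1 and cleaved caspase-3. Blotted to PVDF with primary antibody overnight at 4 °C and HRP secondary, ECL detection, densitometry. Three repeats.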
# [2] = target: SUMO-activating enzyme (Homo sapiens) (UniProt Q9UBE0+Q9UBT2); experiment: Inhibition of SAE in human AGS cells assessed as reduction in […]-SUMO conjugation level at 2 to 10 uM after 24 hrs by Western blot analysis; assay type: cell-based; in short: as §1
# [3] = target: Serine/threonine-protein kinase PLK1 (Homo sapiens) (UniProt P53350); experiment: Inhibition of PLK (unknown origin) at 30 uM relative to control
# [4] = target: Epidermal growth factor receptor (Homo sapiens) (UniProt P00533); experiment: Inhibition of EGFR (unknown origin) at 30 uM relative to control
# [5] = tested on: AGS; experiment: Induction of apoptosis in human AGS cells assessed as early apoptotic cells at 4 uM after 36 hrs by Annexin-V-FITC/propidium iodide staining based flow cytometry (reference value: 4.44%); assay type: functional
# [6] = tested on: AGS; experiment: Induction of apoptosis in human AGS cells assessed as necrotic cells at 8 uM after 36 hrs by Annexin-V-FITC/propidium iodide staining based flow cytometry (reference value: 1.01%); assay type: functional
# [7] = tested on: AGS; experiment: Induction of apoptosis in human AGS cells after 36 hrs by Annexin-V-FITC/propidium iodide staining based flow cytometry; assay type: functional, cell-based
# [8] = tested on: AGS; experiment: Synergistic antiproliferative activity against human AGS cells assessed as combination index constant at 1.25 uM after 48 hrs in presence of 5 nM BTZ by CCK8 assay; assay type: functional
# In short: (§2)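 AGS cells at 6×10^3/well attached for 12 h, then exposed for 48 h to compound, bortezomib, or both at set concentrations. CCK-8 added for 4 h, then OD read at 450 nm. Inhibition rates E used for q = E(combo)/(E1+E2−E1×E2). Triplicate experiments.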
# [9] = tested on: AGS; experiment: Synergistic antiproliferative activity against human AGS cells assessed as combination index constant at 1.25 uM after 48 hrs in presence of 7.5 nM BTZ by CCK8 assay; assay type: functional; in short: as §2
# Chain of Epidermal growth factor receptor (Homo sapiens) (P00533 whole entry): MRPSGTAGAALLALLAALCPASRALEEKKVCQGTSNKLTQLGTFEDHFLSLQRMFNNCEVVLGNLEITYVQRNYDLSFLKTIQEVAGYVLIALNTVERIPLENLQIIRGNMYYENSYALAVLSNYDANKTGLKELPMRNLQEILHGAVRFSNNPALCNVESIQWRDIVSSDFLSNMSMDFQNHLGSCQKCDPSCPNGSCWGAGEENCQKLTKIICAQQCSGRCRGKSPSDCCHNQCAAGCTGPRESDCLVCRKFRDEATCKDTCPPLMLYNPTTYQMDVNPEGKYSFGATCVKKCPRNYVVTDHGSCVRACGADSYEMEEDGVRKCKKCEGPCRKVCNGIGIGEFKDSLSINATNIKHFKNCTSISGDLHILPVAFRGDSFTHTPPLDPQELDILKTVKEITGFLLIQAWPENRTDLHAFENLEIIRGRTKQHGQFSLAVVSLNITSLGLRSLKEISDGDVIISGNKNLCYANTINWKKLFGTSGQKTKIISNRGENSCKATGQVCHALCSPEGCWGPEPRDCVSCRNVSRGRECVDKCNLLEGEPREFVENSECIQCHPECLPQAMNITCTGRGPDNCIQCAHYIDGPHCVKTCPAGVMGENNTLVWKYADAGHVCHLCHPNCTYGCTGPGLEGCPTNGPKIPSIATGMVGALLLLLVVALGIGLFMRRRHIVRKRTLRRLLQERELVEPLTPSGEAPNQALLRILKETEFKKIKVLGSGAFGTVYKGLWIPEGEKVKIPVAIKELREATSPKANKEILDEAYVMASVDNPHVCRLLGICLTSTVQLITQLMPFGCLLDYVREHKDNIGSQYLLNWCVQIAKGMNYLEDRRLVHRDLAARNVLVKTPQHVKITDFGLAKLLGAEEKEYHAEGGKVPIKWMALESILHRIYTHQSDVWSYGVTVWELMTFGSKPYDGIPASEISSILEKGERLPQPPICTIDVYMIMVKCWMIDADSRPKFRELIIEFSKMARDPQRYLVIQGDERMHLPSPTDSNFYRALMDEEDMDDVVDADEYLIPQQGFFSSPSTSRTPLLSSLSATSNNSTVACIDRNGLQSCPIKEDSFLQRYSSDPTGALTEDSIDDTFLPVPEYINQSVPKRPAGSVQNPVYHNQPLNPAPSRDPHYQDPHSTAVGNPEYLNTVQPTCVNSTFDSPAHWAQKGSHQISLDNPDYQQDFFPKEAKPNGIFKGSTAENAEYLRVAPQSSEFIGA
# Chain of Serine/threonine-protein kinase PLK1 (Homo sapiens) (P53350 whole entry): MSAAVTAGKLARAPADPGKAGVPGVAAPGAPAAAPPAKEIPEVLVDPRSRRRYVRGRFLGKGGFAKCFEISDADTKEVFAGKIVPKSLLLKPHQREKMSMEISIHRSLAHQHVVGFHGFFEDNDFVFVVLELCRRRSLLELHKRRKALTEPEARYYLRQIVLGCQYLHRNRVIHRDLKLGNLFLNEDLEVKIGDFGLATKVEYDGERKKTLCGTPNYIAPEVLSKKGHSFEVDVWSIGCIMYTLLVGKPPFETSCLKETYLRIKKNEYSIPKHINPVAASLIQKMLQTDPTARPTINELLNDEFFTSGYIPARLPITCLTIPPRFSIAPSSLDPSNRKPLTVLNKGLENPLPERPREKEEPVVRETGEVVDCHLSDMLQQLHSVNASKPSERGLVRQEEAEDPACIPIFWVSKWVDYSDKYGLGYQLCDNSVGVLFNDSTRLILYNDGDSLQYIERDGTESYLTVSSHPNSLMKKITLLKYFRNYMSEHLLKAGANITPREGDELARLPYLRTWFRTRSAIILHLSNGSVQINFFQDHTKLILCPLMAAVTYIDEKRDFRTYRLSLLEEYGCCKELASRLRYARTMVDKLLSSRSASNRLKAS
smiles,measurement,setting,value
O=c1cc(-c2ccc(-c3ccccc3)cc2)c2ccc(N3CCC(NCCc4ccccc4)CC3)cc2o1,inhibition,[1],Dose-dependent effect
same,inhibition,[2],inactive
same,inhibition,[3],5.58%
same,inhibition,[4],2.77%
same,Activity,[5],7.77%
same,Activity,[6],4.71%
same,Activity,[7],Dose-dependent effect
same,CI,[8],4.34
same,CI,[9],3.1
